This is a sample that favours compounds with a hit; in the whole collection about 4.4% have one here.
MsrA inh – inhibits bovine methionine sulfoxide reductase A | purified bovine MsrA, absorbance read-out | inhibition, % at 15.5 µM | 360,000 tested, 0.75% active; in the data active = inhibition above about 4.5%;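 also: 0% = vehicle wells with enzyme and 100% = reference inhibitor wells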
TbMetRS inhib – Trypanosoma brucei MetRS inhibition; purified T. brucei MetRS, ATP depletion, Kinase-Glo luminescence; inhibition, % at 11.9 µM; 360,000 tested, 0.4% active; AID 624268;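 active = inhibition above a per-plate cutoff of the control wells' mean inhibition plus 3 SD, cut at about 5.5% in these data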;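 also: 0% = DMSO wells median and 100% = median of wells with control inhibitor compound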
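assay system = parasite MetRS enzyme | timing = 15 min preincubation, 2 h reaction, all 25 °C | evaluation = percent inhibition relative to median high and low control wells | medium = HEPES buffer containing pyrophosphatase, BSA, spermine, DTT | compound = single dose, 11.9 µM final nominal, 0.9% final DMSO | detection = Kinase-Glo luminescence, ATP depletion format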
AHR act – activators of human aryl hydrocarbon receptor. AHR-responsive luciferase reporter cells, luminescence. activation, % at 5 µM. 320,000 tested, 2.5% active. AID 2796; in the data active = activation above about 47%;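 also: 0% = vehicle wells and 100% = reference agonist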
MsrA act – activators of bovine methionine sulfoxide reductase A; activation, % at 10.6 µM; 360,000 tested, 0.3% active; purified bovine MsrA, absorbance read-out; in the data active = activation above about 7.5%;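 also: 0% = vehicle and 100% = reference activator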
AI-2 QS mod – modulators of Vibrio harveyi AI-2 quorum sensing system. Vibrio harveyi JMH597 AI-2 luminescence/OD600 ratio, 9 h; active compounds read low; strain lacks LuxN and CqsS sensors; 0 = neutral-control median. activity change, % at 7.5 µM. AID 2094. 300,000 tested, 0.4% active; in the data active = activity change below about -75%, passing the limit was not always enough;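 also: luminescence divided by OD600 gain over 9 h not by final OD600 alone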
HTR2A ag – activates the mouse 5-HT2A serotonin receptor; CHO-K1 mHTR2A beta-arrestin complementation, luminescence; percent of 30 µM serotonin response; activation, % at 7.6 µM; 360,000 tested, 0.66% active;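 active = activation above a run cutoff, the mean activation of all tested compounds plus 3 SD, cut at about 14% in these data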;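 also: 0% = plate median of compound wells and 100% = 30 µM serotonin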
Target sequence (P35363 whole entry, looked up): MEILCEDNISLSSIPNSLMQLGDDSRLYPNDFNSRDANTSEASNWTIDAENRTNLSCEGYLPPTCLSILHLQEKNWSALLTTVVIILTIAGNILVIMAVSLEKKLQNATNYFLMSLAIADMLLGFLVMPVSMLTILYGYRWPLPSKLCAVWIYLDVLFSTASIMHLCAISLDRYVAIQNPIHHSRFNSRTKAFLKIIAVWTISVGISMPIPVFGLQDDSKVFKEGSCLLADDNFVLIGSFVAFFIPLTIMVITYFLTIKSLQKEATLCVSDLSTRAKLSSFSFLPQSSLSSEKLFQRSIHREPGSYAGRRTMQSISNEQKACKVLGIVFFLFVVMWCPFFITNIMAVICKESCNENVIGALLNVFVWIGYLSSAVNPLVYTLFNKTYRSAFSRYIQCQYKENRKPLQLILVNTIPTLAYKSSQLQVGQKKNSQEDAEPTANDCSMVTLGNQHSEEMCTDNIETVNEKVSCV
An asterisk follows results filed as active; nt = no result shown.

SMILES | MsrA inh | TbMetRS inhib | AHR act | MsrA act | AI-2 QS mod | HTR2A ag
CCCn1c(=S)[nH]c2cc(OC)c(OC)cc2c1=O | nt | 0 | 43 | 1 | 17 | 6
Cc1[nH]c2ccc(C(=O)N3CCN(c4cccc(Cl)c4)CC3)cc2c1C | -1 | 0 | 4 | -1 | 5 | -4
Cc1ccsc1/C=N/NC(=O)c1ccncc1 | 3 | 0 | 4 | -3 | 8 | 1
Cc1nn(-c2ccccc2)c(N)c1N=Nc1ccc2ccccc2c1 | 0 | 0 | 155* | -1 | -3 | -6
COc1ccc(-c2cn3cc(Cl)ccc3n2)cc1OC | 2 | -1 | 56* | -1 | 15 | 1
COc1ccc(NC(=O)c2c(NC(=O)CNCc3ccco3)sc3c2CCC3)c(OC)c1 | 0 | 0 | 6 | 3 | 27 | -1
CCOCc1nnc(NC(=O)c2ccc3c(c2)OCO3)s1 | 0 | 0 | 122* | -4 | 20 | -4
COc1ccc(CN2CCN(c3ccccn3)CC2)c(OC)c1C | -1 | 0 | -2 | -5 | 22 | 3
C=C1CCC[C@]2(C)C[C@H]3OC(=O)C(CNC(C)CC)[C@H]3CC12 (some centres undefined) | 1 | -1 | 1 | -8 | 10 | -4
COc1cc2c(cc1OC)C(c1ccc(-c3ccc(Cl)c(Cl)c3)o1)=NCC2 | 1 | 0 | 63* | -2 | 13 | -9
CCOc1ccc(C(=O)Nc2cc(-c3nc4ccccc4[nH]3)ccc2C)cc1[N+](=O)[O-] | 1 | 13* | 8 | -9 | 75 | 7
COc1nc(-c2ccccc2)ncc1S(=O)(=O)c1ccccc1 | -1 | -1 | 3 | -8 | 47 | -4
C[C@@H]1ON(C)[C@H]2C[C@H]3c4[nH]c5c(-c6cccc(F)c6)cccc5c4CCN3C(=O)[C@@H]12 | 0 | nt | nt | nt | nt | nt
COC(=O)c1sc(NC(=O)c2ccco2)nc1C | 0 | -1 | 3 | 5 | 6 | -5
COC(=O)[C@]12C[C@H](CC(=O)NCC3CCCCC3)C(=O)N(CCC3=CCCCC3)C1=C[C@H](COCc1ccccc1)O[C@@H]2C | 0 | nt | nt | nt | nt | nt
S=C(Nc1cccc(Br)c1)c1ccccc1 | 0 | 1 | 79* | -2 | 3 | -5
O=C(NC(=S)Nc1cccc(Cl)c1Cl)C1CC1 | 3 | 0 | 52* | -3 | -56 | -1
c1ccc(CSc2nnc(-c3c[nH]c4ccccc34)o2)cc1 | 0 | 1 | 13 | -4 | -82* | -1
O=c1[nH]c(/C=C/c2ccc(Br)cc2)nc2c1cnn2-c1ccccc1 | nt | nt | 54* | nt | 14 | nt
CC(=O)N1c2ccccc2C2(O)N=C(C)SC12 (centres undefined) | nt | 0 | 51* | 3 | 12 | 7
Cc1ccccc1NC(=O)c1cc(=O)c2ccccc2o1 | 0 | -1 | -4 | -1 | -2 | 0
Cc1ccccc1OCC(=O)NNC(=O)c1ccoc1C | 0 | 0 | -1 | 4 | nt | -1
Cc1cc(NC(=O)CSc2nnc(C3COc4ccccc4O3)n2N)no1 (centres undefined) | 1 | 0 | 1 | -1 | -77* | -7
N#C/C(=C(/O)COC(=O)c1ccc(C#N)cc1)c1nc2ccccc2s1 | 4 | 0 | 122* | -7 | 5 | -1
C=CC[C@]12C[C@@]3(O[C@H](C4CCCCC4)N=C3C[C@H](c3ccc(OC)cc3)[C@H]1C)N(Cc1ccncc1)C2=O | -1 | nt | nt | nt | nt | nt
CCc1ccc2[nH]c(=O)c(CN(Cc3ccc4c(c3)OCO4)Cc3nnnn3C3CCCC3)cc2c1 | 2 | 0 | 62* | -1 | 21 | 2
Cn1c(C(=O)NCC2CCCO2)cc2c(=O)[nH]c3ccccc3c21 (centres undefined) | 0 | 1 | 12 | 0 | 28 | 12
CC(=O)Nc1cccc(OCCCNC(=O)c2ccc(C(C)(C)C)cc2)c1 | 0 | 0 | 47* | -1 | -35 | 4
O=C(N/N=C/c1c[nH]c2ccccc12)c1ccccc1 | 2 | 0 | 17 | -4 | 3 | -1
N#C/C(=N\Nc1ccc(Br)cc1)C(=N)N1CCOCC1 | 1 | 0 | 56* | -4 | 16 | -6

High-throughput results deposited in PubChem by several laboratories.
